# Test results from ChEMBL document CHEMBL4014338, “Discovery of Small Molecules as Multi-Toll-like Receptor Agonists with Proinflammatory and Anticancer Activities” (J Med Chem, 2017).
# Experiments:
# [1] = tested on: HeLa; assay: Cell cycle arrest in human HeLa cells assessed as accumulation at S phase at 40 uM after 24 hrs by propidium iodide staining based flow cytometry (reference value: 31%); type: functional
# [2] = molecular target: T1, Toll-like receptor 3 (Homo sapiens, UniProt O15455); assay: Agonist activity at human TLR3 expressed in HEK293 cells assessed as induction of NF-kB activation-mediated SEAP production after 24 hrs by HTS assay; type: cell-based
# T1 sequence (O15455 whole entry): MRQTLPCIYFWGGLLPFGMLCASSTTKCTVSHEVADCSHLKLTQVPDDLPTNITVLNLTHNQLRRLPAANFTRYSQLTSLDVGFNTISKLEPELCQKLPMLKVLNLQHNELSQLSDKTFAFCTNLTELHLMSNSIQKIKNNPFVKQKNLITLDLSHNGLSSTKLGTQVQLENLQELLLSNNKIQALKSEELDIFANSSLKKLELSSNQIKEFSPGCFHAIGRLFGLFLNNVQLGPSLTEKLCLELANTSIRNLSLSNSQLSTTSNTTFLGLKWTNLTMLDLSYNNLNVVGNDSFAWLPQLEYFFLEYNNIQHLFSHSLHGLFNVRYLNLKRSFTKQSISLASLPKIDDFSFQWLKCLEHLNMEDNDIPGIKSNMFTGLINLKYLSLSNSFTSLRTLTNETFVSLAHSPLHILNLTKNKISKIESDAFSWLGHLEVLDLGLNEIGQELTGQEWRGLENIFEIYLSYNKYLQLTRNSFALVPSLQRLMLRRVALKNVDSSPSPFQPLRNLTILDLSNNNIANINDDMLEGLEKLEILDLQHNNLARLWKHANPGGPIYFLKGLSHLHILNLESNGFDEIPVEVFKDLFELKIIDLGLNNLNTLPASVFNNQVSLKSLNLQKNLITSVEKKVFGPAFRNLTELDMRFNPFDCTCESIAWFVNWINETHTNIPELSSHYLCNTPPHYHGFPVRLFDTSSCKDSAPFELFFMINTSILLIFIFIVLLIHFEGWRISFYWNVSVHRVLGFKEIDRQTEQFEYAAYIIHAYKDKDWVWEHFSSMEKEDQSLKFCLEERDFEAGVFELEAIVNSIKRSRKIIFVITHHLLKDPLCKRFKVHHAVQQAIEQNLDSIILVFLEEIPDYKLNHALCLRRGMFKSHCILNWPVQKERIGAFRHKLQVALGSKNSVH
# Procedure, shortened: (§1)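 Stable HEK293 lines expressing a single hTLR plus a SEAP reporter, grown in DMEM/10% FBS with selective antibiotics. Seeded at 5 × 10^4 cells/well for 24 h at 37 °C, then treated 24 h. Supernatant mixed with QUANTI-Blue, 1 h at 37 °C, OD 620 nm. Cognate agonists: Pam3CSK4 (TLR2), poly I:C (TLR3), LPS (TLR4), FLA-BS (TLR5), R848 (TLR7). EC50 as mean ± SD.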
# [3] = molecular target: T2, Toll-like receptor 7 (Homo sapiens, UniProt Q9NYK1); assay: Agonist activity at human TLR7 expressed in HEK293 cells assessed as induction of NF-kB activation-mediated SEAP production after 24 hrs by HTS assay; type: cell-based; procedure, shortened: as §1
# T2 sequence (Q9NYK1 whole entry): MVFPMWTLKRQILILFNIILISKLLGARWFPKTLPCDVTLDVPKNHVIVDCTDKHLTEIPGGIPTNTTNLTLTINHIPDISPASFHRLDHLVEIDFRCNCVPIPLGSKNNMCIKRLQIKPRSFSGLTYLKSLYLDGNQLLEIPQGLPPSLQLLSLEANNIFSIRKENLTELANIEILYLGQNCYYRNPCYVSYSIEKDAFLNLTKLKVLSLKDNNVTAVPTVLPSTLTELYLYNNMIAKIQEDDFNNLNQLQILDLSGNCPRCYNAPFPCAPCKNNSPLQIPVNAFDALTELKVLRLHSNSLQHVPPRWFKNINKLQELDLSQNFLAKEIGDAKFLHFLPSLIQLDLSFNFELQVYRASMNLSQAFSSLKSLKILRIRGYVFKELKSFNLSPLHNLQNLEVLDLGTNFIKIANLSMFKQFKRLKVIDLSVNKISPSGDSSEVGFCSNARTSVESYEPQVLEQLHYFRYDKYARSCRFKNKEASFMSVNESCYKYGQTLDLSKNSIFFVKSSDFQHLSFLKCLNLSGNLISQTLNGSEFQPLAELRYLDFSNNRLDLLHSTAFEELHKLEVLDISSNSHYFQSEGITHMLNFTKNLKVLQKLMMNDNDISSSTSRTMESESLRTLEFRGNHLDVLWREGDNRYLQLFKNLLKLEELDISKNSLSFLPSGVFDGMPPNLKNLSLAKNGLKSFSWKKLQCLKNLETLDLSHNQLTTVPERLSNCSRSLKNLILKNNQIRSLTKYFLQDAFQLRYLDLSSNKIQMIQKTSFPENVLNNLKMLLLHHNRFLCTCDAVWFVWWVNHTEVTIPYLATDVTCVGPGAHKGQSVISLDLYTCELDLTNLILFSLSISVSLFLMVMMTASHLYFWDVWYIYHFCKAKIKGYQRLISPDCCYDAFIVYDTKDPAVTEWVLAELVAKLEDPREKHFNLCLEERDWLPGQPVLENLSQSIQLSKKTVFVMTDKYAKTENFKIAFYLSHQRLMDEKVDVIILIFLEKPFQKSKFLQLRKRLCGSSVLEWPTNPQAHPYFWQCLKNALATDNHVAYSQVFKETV
# [4] = tested on: HeLa; assay: Cell cycle arrest in human HeLa cells assessed as accumulation at G0/G1 phase at 10 uM after 24 hrs by propidium iodide staining based flow cytometry (reference value: 52%); type: functional
# [5] = molecular target: Toll-like receptor 5 (Homo sapiens, UniProt O60602); assay: Agonist activity at human TLR5 expressed in HEK293 cells assessed as induction of NF-kB activation-mediated SEAP production after 24 hrs by HTS assay; type: cell-based; procedure, shortened: as §1
# Sequence of Toll-like receptor 5 (O60602 whole entry): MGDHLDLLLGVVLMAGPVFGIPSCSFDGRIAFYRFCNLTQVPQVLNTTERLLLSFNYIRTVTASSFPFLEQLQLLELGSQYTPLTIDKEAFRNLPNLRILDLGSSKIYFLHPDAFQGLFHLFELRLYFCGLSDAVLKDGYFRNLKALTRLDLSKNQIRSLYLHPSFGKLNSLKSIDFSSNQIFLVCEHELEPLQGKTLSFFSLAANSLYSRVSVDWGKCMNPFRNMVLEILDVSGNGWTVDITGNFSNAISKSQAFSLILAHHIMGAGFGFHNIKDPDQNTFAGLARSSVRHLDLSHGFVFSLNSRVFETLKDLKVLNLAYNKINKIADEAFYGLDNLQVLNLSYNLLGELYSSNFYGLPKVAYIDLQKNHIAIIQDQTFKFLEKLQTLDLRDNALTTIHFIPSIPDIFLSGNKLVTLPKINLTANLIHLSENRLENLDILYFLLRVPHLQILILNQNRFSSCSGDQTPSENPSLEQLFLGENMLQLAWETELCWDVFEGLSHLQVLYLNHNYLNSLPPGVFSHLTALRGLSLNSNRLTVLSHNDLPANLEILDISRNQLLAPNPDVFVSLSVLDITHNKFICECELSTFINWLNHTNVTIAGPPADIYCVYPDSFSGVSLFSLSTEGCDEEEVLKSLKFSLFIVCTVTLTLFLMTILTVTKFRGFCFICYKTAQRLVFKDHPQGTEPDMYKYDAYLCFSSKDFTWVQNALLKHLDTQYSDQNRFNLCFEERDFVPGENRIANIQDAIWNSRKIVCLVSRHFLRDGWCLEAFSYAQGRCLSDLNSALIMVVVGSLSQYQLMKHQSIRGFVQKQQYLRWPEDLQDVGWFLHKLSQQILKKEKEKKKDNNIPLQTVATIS
# [6] = tested on: HeLa; assay: Cell cycle arrest in human HeLa cells assessed as accumulation at G2/M phase at 10 uM after 24 hrs by propidium iodide staining based flow cytometry (reference value: 17%); type: functional
smiles,measurement,setting,value
O=[N+]([O-])c1ccc(COc2cc3c(cc2OCc2ccc([N+](=O)[O-])cc2)OC2(C=C3)CCOCC2)cc1,Activity,[1],41%
same,EC50,[2],4.8 µM
same,EC50,[3],> 100 µM
same,Activity,[4],46%
same,EC50,[5],> 100 µM
same,Activity,[6],19%
